From ChEMBL document CHEMBL1255177, “Search for influence of spatial properties on affinity at α1-adrenoceptor subtypes for phenylpiperazine derivatives of phenytoin” (Bioorg Med Chem Lett, 2010)
pKi: −log10 of the molar value.

Key:
[1] = biological target: T1, Alpha-1D adrenergic receptor (Rattus norvegicus, UniProt P23944); test: Antagonist activity at adrenergic Alpha-1D receptor in rat aorta; type: functional, tissue-based; settings: read-out: pA2 (converted)
T1 sequence (P23944 whole entry): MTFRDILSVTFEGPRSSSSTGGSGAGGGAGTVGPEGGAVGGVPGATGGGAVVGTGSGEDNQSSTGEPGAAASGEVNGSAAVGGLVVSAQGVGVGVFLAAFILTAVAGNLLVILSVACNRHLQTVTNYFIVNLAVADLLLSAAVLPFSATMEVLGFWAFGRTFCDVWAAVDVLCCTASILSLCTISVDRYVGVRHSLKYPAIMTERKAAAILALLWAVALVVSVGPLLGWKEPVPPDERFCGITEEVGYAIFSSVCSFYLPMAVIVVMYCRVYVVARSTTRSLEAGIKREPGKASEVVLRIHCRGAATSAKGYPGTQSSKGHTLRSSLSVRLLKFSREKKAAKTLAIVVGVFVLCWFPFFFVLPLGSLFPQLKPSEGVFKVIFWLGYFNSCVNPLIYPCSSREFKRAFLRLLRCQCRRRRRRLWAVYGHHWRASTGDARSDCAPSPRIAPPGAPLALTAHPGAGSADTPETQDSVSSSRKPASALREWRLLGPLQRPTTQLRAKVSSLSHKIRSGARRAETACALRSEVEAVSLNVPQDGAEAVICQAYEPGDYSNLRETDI
Procedure, shortened: (§1)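 Isolated tissues: guinea pig spleen (α1B), rat aorta (α1D), rat tail artery (α1A). Two cumulative noradrenaline concentration-response curves per tissue, 60 min apart, without then with antagonist. Apparent pA2 = −log[B] + log(r − 1), where r is the ratio of agonist EC50 with and without antagonist. EC50 taken at the curve midpoint. Means ± SEM, 4–8 separate experiments.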

[2] = biological target: T2, Alpha-1A adrenergic receptor (Rattus norvegicus, UniProt P43140); test: Antagonist activity at adrenergic alpha1A receptor in rat tail artery; type: functional, tissue-based; settings: read-out: pA2 (converted); procedure, shortened: as §1
T2 sequence (P43140 whole entry): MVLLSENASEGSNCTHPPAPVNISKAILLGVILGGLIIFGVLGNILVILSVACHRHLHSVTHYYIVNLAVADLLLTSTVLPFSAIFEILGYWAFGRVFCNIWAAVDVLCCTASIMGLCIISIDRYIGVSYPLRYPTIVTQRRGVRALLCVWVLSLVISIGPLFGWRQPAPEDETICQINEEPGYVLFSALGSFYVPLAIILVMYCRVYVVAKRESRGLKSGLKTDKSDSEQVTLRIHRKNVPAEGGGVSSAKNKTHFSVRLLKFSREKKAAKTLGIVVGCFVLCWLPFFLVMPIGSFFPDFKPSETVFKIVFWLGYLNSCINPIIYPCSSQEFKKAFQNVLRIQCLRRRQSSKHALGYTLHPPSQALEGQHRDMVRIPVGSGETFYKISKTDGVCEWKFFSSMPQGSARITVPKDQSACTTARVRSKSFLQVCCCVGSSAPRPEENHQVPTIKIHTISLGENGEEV

[3] = biological target: Alpha-1 adrenergic receptor (Rattus norvegicus); test: Binding affinity to adrenergic alpha1 receptor in rat brain
[4] = biological target: Alpha-1B adrenergic receptor (Cavia porcellus); test: Antagonist activity at adrenergic Alpha-1B receptor in guinea pig spleen; settings: read-out: pA2 (converted)

SMILES | Kb [1] | Kb [2] | pKi [3] | Kb [4]
CCOC(=O)C(C)N1C(=O)N(CC(O)CN2CCN(c3ccccc3OC)CC2)C(c2ccccc2)(c2ccccc2)C1=O (centres undefined) | 70.8 nM |  |  | 
CN1C(=O)N(CC(O)CN2CCN(c3ccccc3F)CC2)C(c2ccccc2)(c2ccccc2)C1=O (centres undefined) | 245 nM | 891 nM | 6.25 | 1820 nM
COC(=O)CN1C(=O)N(CC(O)CN2CCN(c3ccccc3)CC2)C(c2ccccc2)(c2ccccc2)C1=O (centres undefined) | 4370 nM |  |  | 
COc1ccccc1N1CCN(CC(O)CN2C(=O)NC(=O)C2(c2ccccc2)c2ccccc2)CC1 (centres undefined) | 112 nM |  |  | 
CCOC(=O)CN1C(=O)N(CC(O)CN2CCN(c3ccccc3OC)CC2)C(c2ccccc2)(c2ccccc2)C1=O (centres undefined) | 1350 nM |  |  | 
CCOc1ccccc1N1CCN(CC(O)CN2C(=O)N(C(C)C(=O)OC)C(=O)C2(c2ccccc2)c2ccccc2)CC1 (centres undefined) | 269 nM |  |  | 
COc1ccccc1N1CCN(CC(O)CN2C(=O)N(C)C(=O)C2(c2ccccc2)c2ccccc2)CC1 (centres undefined) | 141 nM |  |  | 
CCOc1ccccc1N1CCN(CC(O)CN2C(=O)N(C)C(=O)C2(c2ccccc2)c2ccccc2)CC1 (centres undefined) | 195 nM |  |  | 
COC(=O)C(C)N1C(=O)N(CC(O)CN2CCN(c3ccccc3OC)CC2)C(c2ccccc2)(c2ccccc2)C1=O (centres undefined) | 347 nM | 155 nM | 6.98 | 851 nM
COC(=O)CN1C(=O)N(CC(O)CN2CCN(c3ccccc3OC)CC2)C(c2ccccc2)(c2ccccc2)C1=O (centres undefined) | 295 nM | 224 nM | 6.70 | 1260 nM
